# Compound activity: PubChem BioAssay, several laboratories
# Beta apoptosis = inhibitors of cytokine-induced beta cell apoptosis, primary screen, luminescence. INS-1E cytokine-induced death, ATP luminescence, 48 h; percent of positive-control rescue, neutral wells zero. protection from apoptosis, % (test concentration not listed). hit rate 0.8% among 300,000;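 active means Every replicate reaches about 75%, or at least half do and their mean reaches it too, limit read from the data; inconclusive means At least half of replicates reach the limit but their mean does not; inactive means Under half of replicates reach the limit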;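 further: 0% = cytokine-treated negative control wells and 100% = positive control rescue; higher means more ATP so stronger rescue from cytokine killing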
# Mdm2-MdmX inh = inhibitors of human Mdm2-MdmX association, primary screen, cell-based, luminescence, split luciferase, SaOS-2, uHTS | SaOS-2 split-luciferase Mdm2/MdmX complementation | inhibition, % at 8 µM | Protein Mdm4 (Homo sapiens) + E3 ubiquitin-protein ligase Mdm2 (Homo sapiens), … | hit rate 3% among 330,000;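 active means inhibition of at least 50% at 8 µM in the primary screen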
# Target sequence (O15151 whole entry, looked up): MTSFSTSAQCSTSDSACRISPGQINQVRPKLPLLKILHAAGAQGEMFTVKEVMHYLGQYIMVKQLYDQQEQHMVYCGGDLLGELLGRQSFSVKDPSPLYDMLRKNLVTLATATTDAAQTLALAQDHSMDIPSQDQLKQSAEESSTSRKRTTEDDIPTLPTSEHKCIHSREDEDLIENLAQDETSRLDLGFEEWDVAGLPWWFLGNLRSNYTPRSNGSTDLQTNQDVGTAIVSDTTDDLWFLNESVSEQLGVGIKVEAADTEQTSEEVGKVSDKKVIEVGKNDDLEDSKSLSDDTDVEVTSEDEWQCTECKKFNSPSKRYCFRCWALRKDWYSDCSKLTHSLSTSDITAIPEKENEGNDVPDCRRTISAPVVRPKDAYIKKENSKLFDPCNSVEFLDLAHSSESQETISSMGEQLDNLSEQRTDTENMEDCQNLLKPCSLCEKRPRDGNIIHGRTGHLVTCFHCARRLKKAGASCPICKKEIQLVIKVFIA
# Target sequence (Q00987 whole entry, looked up): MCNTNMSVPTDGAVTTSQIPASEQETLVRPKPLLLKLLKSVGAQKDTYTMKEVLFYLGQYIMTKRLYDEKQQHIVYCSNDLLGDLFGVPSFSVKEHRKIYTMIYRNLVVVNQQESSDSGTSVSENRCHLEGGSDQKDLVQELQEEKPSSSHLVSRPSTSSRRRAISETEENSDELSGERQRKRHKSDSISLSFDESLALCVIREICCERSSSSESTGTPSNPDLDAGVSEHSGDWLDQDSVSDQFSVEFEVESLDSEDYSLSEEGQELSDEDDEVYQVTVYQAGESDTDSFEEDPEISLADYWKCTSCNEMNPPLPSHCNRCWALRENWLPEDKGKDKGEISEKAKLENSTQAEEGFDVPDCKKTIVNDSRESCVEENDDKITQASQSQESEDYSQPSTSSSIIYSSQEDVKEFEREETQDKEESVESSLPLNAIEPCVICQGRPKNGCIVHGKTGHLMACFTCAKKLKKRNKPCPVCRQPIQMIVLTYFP
# XBP1 UPR activ = activators of adaptive XBP1 UPR arm, primary screen, cell-based, CHO-XBP1 luciferase reporter, luminescence, uHTS; IRE1-XBP1 UPR activation; percent of tunicamycin response, DMSO as zero; activation, % at 20 µM; hit rate 0.33% among 330,000;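 active means versus positive control, 20 µM dose yields 30% or more activation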;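 further: 100% = tunicamycin at 10 µg/mL and 0% = DMSO only wells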
#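 Assay system: IRE1-XBP1 luciferase reporter CHO line. Input: 1000 cells/well. Buffer or medium: F12 with 10% serum. Doses: 20 µM, 1% DMSO. Times: overnight seeding at 37 °C, 6 h compound treatment at 37 °C. Technique: Steady-Glo luciferase glow luminescence, 10 min after reagent addition.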
# CSC inhib = cancer stem cell viability inhibitors, primary screen, luminescence. cancer stem cell-like cells viability. inhibition, % at 7.5 µM. hit rate 1.1% among 300,000; in the data active means inhibition above about 75%; inconclusive means no clear call, values can overlap the other calls; tested in HMLE shEcad cells
# SKKanGAS inh = S. pyogenes SKKanGAS growth inhibitors in kanamycin, primary screen, streptokinase expression inhibitor project, SKKanGAS strain, BacTiter-Glo luminescence; 6 h; inhibition, % at 7.5 µM; hit rate 1.3% among 300,000;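 active means mean replicate score, as percent of positive control median, at least 50; inconclusive means mean below 50 but one replicate at or above 50; inactive means mean and every replicate below 50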;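 further: strain carries kanamycin resistance gene driven by streptokinase promoter and grows in 40 µg/ml kanamycin; loss of luminescence reflects streptokinase promoter inhibition or plain growth inhibition; 0% = median of DMSO wells and 100% = positive control at its reference dose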
# UPR CHOP act = activators of apoptotic CHOP UPR arm, primary screen, cell-based, CHO-CHOP luciferase reporter, luminescence, uHTS. UPR activation; percent of tunicamycin response over DMSO baseline. AID 449763, 2010. activation, % at 10 µM. hit rate 0.34% among 330,000;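 active means at 10 µM dose, activation of 40% or more, normalized to positive control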;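 further: 100% = tunicamycin at 10 µg/mL and 0% = DMSO alone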
#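 Dosing – one dose, 10 µM in 0.5% DMSO · System – CHO-CHOP cells, stable luciferase reporter of PERK-eIF2a-CHOP signalling · Input – 500 cells/well · Control set – tunicamycin 10 µg/mL final as positive, DMSO-only wells as negative · Timing – 6 h compound treatment, 37 °C · Measure – % activation vs tunicamycin · Technique – luminescence read with Steady-Glo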
# Mdm2-MdmX conf = Mdm2-MdmX complex disruptors, retested hits, confirmation, luminescence, single concentration; hit rate 55% among 10,000; shares compounds with Mdm2-MdmX inh; Mdm2-MdmX binding, luminescent assay; AID 489028, 2010; inhibition, % at 8 µM; in the data active means inhibition above about 40%
# FLuc counter = full-length luciferase signal inhibition, confirmation, counter-screen for Mdm2/MdmX interaction inhibitor project, cell-based, single concentration, SaOS-2 | shares compounds with Mdm2-MdmX inh | hit rate 77% among 6,200 | SaOS-2 full-length luciferase counterscreen, luminescence | inhibition, % at 8 µM;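 active means mean inhibition at 8 µM reaching about 37%, which flags the compound as non-specific, limit read from the data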;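 further: p53-null SaOS-2 cells with luciferase driven by a doxycycline-inducible promoter; compound on cells about two nights before reading with doxycycline added after day one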
# * hit, by the source's call; u = inconclusive; x = no result given. An excerpt weighted towards active compounds, which were near 4.8% of everything screened.
SMILES,Beta apoptosis,Mdm2-MdmX inh,XBP1 UPR activ,CSC inhib,SKKanGAS inh,UPR CHOP act,Mdm2-MdmX conf,others
COCCN(CCOC)S(=O)(=O)c1ccc(C(=O)Nc2sc3c(c2C(N)=O)CCCCC3)cc1,-8.4,81.9*,19.2,x,1.6,5.7,56.6*,FLuc counter=116.4*
O=C(Nc1nc(-c2ccccc2)c(-c2ccccc2)s1)c1ccc(S(=O)(=O)N2CCCC2)cc1,6.5,59.4*,-0.2,-3.5,9.7,2.8,-3.3,
CCC1Nc2ncnc(N3CCN(c4ccccc4)CC3)c2N(Cc2ccc(Br)cc2)C1=O (stereo unspecified),0.6,52.7*,5.6,13.5,23.0,2.1,13.3,
CN1CCN(c2ccc([N+](=O)[O-])cc2C(=O)N2CCCCC2)CC1,-7.5,-40.9,0.9,-10.2,7.2,0.0,x,
O=C(c1ccc(Cl)cc1)c1cc([N+](=O)[O-])ccc1N1CCOCC1,32.2,64.6*,9.3,52.1,3.1,-1.6,51.7*,FLuc counter=80.6*
COc1ccc(/C=C/C(=O)NC(=S)NNC(=O)c2cccs2)cc1,14.5,54.0*,13.4,12.0,93.6*,2.5,53.0*,FLuc counter=73.0*
Cc1cc(NC(=O)CCN2C(=O)C3C4CCC(C4)C3C2=O)c(C)cc1Br (stereo unspecified),1.1,20.4,-1.2,-5.3,2.7,-0.3,x,
C/C(=N\NC(=O)C(=O)Nc1ccc(C)c(Cl)c1)c1ccncc1,21.2,6.0,1.0,-11.4,-6.2,3.9,x,
COc1ccc(NC2=NCC(=O)N2Cc2cccs2)cc1,0.4,55.5*,1.2,-13.8,0.4,-0.2,1.8,
O=C(CCc1nc2ccccc2c(=O)[nH]1)N1CCCc2ccccc21,4.3,14.6,-3.6,-1.5,-0.7,2.3,x,
CCc1cccc(CC)c1NC(=S)NCCc1c(C)[nH]c2ccc(C)cc12,42.2,71.1*,3.4,18.0,10.1,2.6,51.4*,FLuc counter=53.8*
O=C(Oc1ccc2ccccc2c1Br)N1CCCCCC1,8.7,58.6*,-1.1,-17.2,28.1,1.1,41.8*,FLuc counter=149.9*
COc1cccc(-c2nn(C)c3sc(C(=O)NCCCN(C)Cc4ccccc4)cc23)c1,11.0,18.8,-2.7,12.0,2.9,1.5,x,
Cc1cc(C)n(S(=O)(=O)/C=C/c2ccccc2)n1,-11.1,72.7*,-1.8,-13.8,3.8,-1.6,89.3*,FLuc counter=52.5*
CC(CCc1ccccc1)NC(=S)NC(=O)c1ccco1 (stereo unspecified),-1.5,-9.1,1.6,7.5,4.3,-0.3,x,
CCCCS(=O)(=O)/C=C\C=C/S(=O)(=O)CCCC,85.5*,93.7*,-10.2,110.7*,-2.9,-12.3,98.8*,FLuc counter=51.1*
CCOc1ccc(C(C(=O)NCC2CCCO2)N(Cc2cccc(OC)c2)C(=O)c2snc(C(N)=O)c2N)cc1 (stereo unspecified),-3.8,2.0,-3.6,-1.0,-1.8,1.0,x,
O=C(/C=C/c1ccoc1)c1ccccc1O,1.0,-10.9,2.4,2.8,-5.6,6.1,x,
COn1c2c(c3c4nonc4ccc31)CCCC2,-14.8,58.6*,-2.2,-20.6,5.9,-1.1,47.1*,FLuc counter=55.3*
O=C(CCSc1ccc(F)cc1)NNC(=O)c1ccc([N+](=O)[O-])cc1,3.0,-4.4,-0.5,x,x,-0.8,x,
Cn1c(CC(=O)Nc2ccc(Cl)c(Cl)c2)n[nH]c1=S,-1.1,5.7,-2.3,7.0,0.1,-1.6,x,
Cc1cc(S(=O)(=O)N2CCC3(CC2)OCCN3S(=O)(=O)c2cccs2)ccc1F,-1.6,3.3,-3.0,-2.3,5.1,-0.2,x,
Nc1cccc2nc3ccccc3cc12,x,58.0*,-6.2,x,4.0,-0.4,78.5*,FLuc counter=32.2
CC1CCCN(c2ccc([N+](=O)[O-])cc2C(=O)c2ccccc2)C1 (stereo unspecified),44.5,64.7*,9.9,57.1,-8.1,0.6,55.0*,FLuc counter=98.9*
O=C(Nc1ccc(S(=O)(=O)N2CCOCC2)cc1)c1ccco1,1.8,-14.1,-0.7,-5.6,-1.1,0.8,x,
